For orientation: LD50 means the dose at which mortality reaches 50%.

Activity, solubility and LD50 data for four compounds are collected here from ChEMBL document CHEMBL3272327, “Hypocholesterolemic activity of 1,3-bis(substituted phenoxy)-2-propanones” (J Med Chem, 1976).

SMILES strings stand for the structures. Some results are limits rather than exact numbers.

In series [1] the test system is Rattus norvegicus. The experiment in a line: Effect on heart weight in rat at 10 mg/kg/day administered for 16 days measured 24 hrs after last drug dosage relative to total body weight (reference value: 0.43 +/- 0.10%). In kind it is ADME, organism-based. The settings on record: in vivo.
For series [2], the system named is Rattus norvegicus. The experiment in a line: Hypocholesterolemic activity in Sprague-Dawley rat assessed as serum cholesterol level at 10 mg/kg/day, po administered via intubation measured on day 4 by Liebermann-Burchard reaction (reference value: 100%). In kind it is functional.
Series [3] is described as follows: Solubility of the compound in 1% CMC. In kind it is physicochemical.
Series [4] concerns Rattus norvegicus. The experiment in a line: Effect on kidney weight in rat at 10 mg/kg/day administered for 16 days measured 24 hrs after last drug dosage relative to total body weight (reference value: 0.96 +/- 0.08%). Particulars: in vivo. In kind it is ADME, organism-based.
For series [5], the system named is Rattus norvegicus. Nature of the series: Uterotrophic activity in ovariectomized Sprague-Dawley rat assessed as uterine weight administered for 3 days (reference value: 100 +/- 27%). In kind it is organism-based, Uterus. Particulars: in vivo, 72 h.
In series [6] the test system is Rattus norvegicus. Nature of the series: Effect on liver weight in rat at 10 mg/kg/day administered for 16 days measured 24 hrs after last drug dosage relative to total body weight (reference value: 4.54 +/- 0.29%). In kind it is ADME, organism-based. The settings on record: in vivo.
A short description of series [7]: Toxicity in ip dosed CF1 mouse assessed as animal death. In kind it is organism-based. The settings on record: in vivo. The essentials:
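Male CF1 mice given active propanones ip over 10 mg to 6 g/kg where solubility allowed; deaths recorded to estimate LD50.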

In series [8] the test system is Rattus norvegicus. Nature of the series: Hypocholesterolemic activity in Sprague-Dawley rat assessed as serum cholesterol level at 10 mg/kg/day, po administered via intubation measured on day 16 by Liebermann-Burchard reaction (reference value: 100%). In kind it is functional.
For series [9], the system named is Rattus norvegicus. The experiment in a line: Effect on vesicular gland weight in rat at 10 mg/kg/day administered for 16 days measured 24 hrs after last drug dosage relative to total body weight (reference value: 0.11 +/- 0.04%). The settings on record: in vivo. It counts as ADME, organism-based.
Series [10] deals with Rattus norvegicus. The experiment in a line: Effect on epididymis and vas deferens weight in rat at 10 mg/kg/day administered for 16 days measured 24 hrs after last drug dosage relative to total body weight (reference value: 0.24 +/- 0.07%). It counts as ADME, organism-based. Particulars: in vivo.
For series [11], the system named is Rattus norvegicus. Nature of the series: Hypocholesterolemic activity in Sprague-Dawley rat assessed as serum cholesterol level at 10 mg/kg/day, po administered via intubation measured on day 10 by Liebermann-Burchard reaction (reference value: 100%). It counts as functional.
In series [12] the test system is Rattus norvegicus. The experiment in a line: Effect on testes weight in rat at 10 mg/kg/day administered for 16 days measured 24 hrs after last drug dosage relative to total body weight (reference value: 1.10 +/- 0.17%). It counts as ADME, organism-based, Testis. The settings on record: in vivo.
In series [13] the test system is Mus musculus. The experiment in a line: Antifertility activity in CF1 mouse assessed as proportion of reabsorption litter at 50 mg/kg/day, ip (reference value: 100 +/- 25%). Particulars: in vivo. It counts as ADME, organism-based. Also noted: route intraperitoneal.
In series [14] the test system is Mus musculus. Nature of the series: Antifertility activity in CF1 mouse assessed as proportion of fetus per litter at 50 mg/kg/day, ip (reference value: 100 +/- 25%). It counts as ADME, organism-based. Also noted: route intraperitoneal. The settings on record: in vivo.
In series [15] the test system is Mus musculus. The experiment in a line: Antifertility activity in CF1 mouse assessed as proportion of pregnant animals at 50 mg/kg/day, ip (reference value: 100%). In kind it is ADME, organism-based. Also noted: route intraperitoneal. Particulars: in vivo.
Series [16] is filed under the species Mus musculus. The experiment in a line: Antifertility activity in CF1 mouse assessed as proportion of fetus per litter at 10 ug (reference value: 100 +/- 25%). Particulars: in vivo. It counts as ADME, organism-based.
The species named for series [17] is Mus musculus. Nature of the series: Antifertility activity in CF1 mouse assessed as proportion of reabsorption litter at 10 ug (reference value: 100 +/- 25%). It counts as ADME, organism-based. The settings on record: in vivo.
Series [18] is filed under the species Mus musculus. Nature of the series: Antifertility activity in CF1 mouse assessed as proportion of pregnant animals at 10 ug (reference value: 100%). In kind it is ADME, organism-based. Particulars: in vivo.
Series [19] has as its system Rattus norvegicus. Nature of the series: Effect on lipid content in rat liver at 10 mg/kg/day administered for 16 days (reference value: 100 +/- 16%). The settings on record: in vivo, 384 h. It counts as ADME, organism-based.
For series [20], the system named is Rattus norvegicus. The experiment in a line: Hypocholesterolemic activity in rat assessed as serum triglyceride level at 10 mg/kg/day administered for 8 days (reference value: 100 +/- 15%). It counts as functional. In short, it runs like this:
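Male Sprague-Dawley rats dosed orally at 10 mg/kg/day in 1% CMC. Serum triglycerides were measured with a stat pack kit after 8 days of dosing. Expressed as percent of vehicle control, N = 8; Student's t test.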

Series [21] relates to Rattus norvegicus. Nature of the series: Effect on protein content in rat liver at 10 mg/kg/day administered for 16 days (reference value: 100 +/- 6%). In kind it is ADME, organism-based. Particulars: in vivo, 384 h.
For series [22], the system named is Rattus norvegicus. Nature of the series: Effect on glycogen content in rat liver at 10 mg/kg/day administered for 16 days (reference value: 100 +/- 24%). In kind it is ADME, organism-based. Particulars: in vivo, 384 h.
Series [23] relates to Rattus norvegicus. The experiment in a line: Effect on DNA content in rat liver at 10 mg/kg/day administered for 16 days (reference value: 100 +/- 25%). Particulars: in vivo, 384 h. It counts as ADME, organism-based.
Series [24] relates to Rattus norvegicus. The experiment in a line: Effect on RNA content in rat liver at 10 mg/kg/day administered for 16 days (reference value: 100 +/- 8%). In kind it is ADME, organism-based. Particulars: in vivo, 384 h.

Regarding `Cc1cc(Cl)c(OCC(=O)COc2cc(C)c(C)cc2Cl)cc1C`, the Activity with Rattus norvegicus [1] is reported as 0.52%; in the series on Rattus norvegicus [2] it was 79%; in the series with Rattus norvegicus [4], 1.06%; in the series with Rattus norvegicus [5], 56%; in the series on Rattus norvegicus [6], 4.8%; in the series with Rattus norvegicus [8], 58%. For the same compound, the Activity came to 0.16% in the series with Rattus norvegicus [9], 0.27% in the series on Rattus norvegicus [10], 65% in the series on Rattus norvegicus [11] and 1.24% with Rattus norvegicus [12]. Besides, the solubility entry in [3] is recorded as “Insoluble”. Also, the LD50 in series [7] was more than 2000 mg/kg.

For the compound `CC(Cc1ccccc1)C(=O)C(C)Cc1ccccc1` (centres undefined), the Activity with Mus musculus [13], in the series with Mus musculus [14] and with Mus musculus [15] was 0% in each case.

Turning to `CC/C(=C(/CC)c1ccc(O)cc1)c1ccc(O)cc1` [DIETHYLSTILBESTROL], the Activity in the series listed under Mus musculus [16], in the series filed under Mus musculus [17] and in the series listed under Mus musculus [18] was 0% in each case.

For the compound `O=C(COc1ccc(Cl)cc1)COc1ccc(Cl)cc1`, the Activity was determined as 0.39% in the series with Rattus norvegicus [1]; 81% in the series with Rattus norvegicus [2]; 30% with Mus musculus [13]; 101% in the series with Rattus norvegicus [19]; 84% in the series on Mus musculus [14]; 0.86% with Rattus norvegicus [4]. The Activity with Rattus norvegicus [20] is 108%; in the series on Rattus norvegicus [21], 91%; with Rattus norvegicus [5], 48%; in the series on Rattus norvegicus [6] it was 4.51%; in the series with Rattus norvegicus [22], 105%; in the series on Mus musculus [15], 100%. In addition, the Activity in the series on Rattus norvegicus [8] was found to be 62%; in the series with Rattus norvegicus [23] it was 78%; in the series with Rattus norvegicus [24] it was 99%; with Rattus norvegicus [9], 0.14%; in the series with Rattus norvegicus [10], 0.26%; with Rattus norvegicus [11] it was 64%. The compound also gave an Activity in the series on Rattus norvegicus [12] of 1.23%. Also, the solubility result in [3] is on record as “Insoluble”. In [7], the LD50 is more than 2000 mg/kg.
